We go through five compounds from ChEMBL document CHEMBL1165858, “Synthesis and biological evaluation of beta-chloro vinyl chalcones as inhibitors of TNF-alpha and IL-6 with antimicrobial activity” (Eur J Med Chem, 2010).

Data set [1] relates to Klebsiella pneumoniae. Description: Antibacterial activity against Klebsiella pneumoniae NCIM 5082 after 24 hrs by disc diffusion method. The data set is classed as functional. An outline of the steps:
(§1)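 Paper disc diffusion (6.25 mm Whatman no.1 discs, dry-heat sterilized at 140 °C for 1 h) loaded with compounds at different concentrations in DMSO. Discs were placed in triplicate on nutrient agar seeded with fresh bacterial culture and incubated at 37 °C for 24 h, with solvent and growth controls. Zones of inhibition (mm) and MIC, the concentration completely inhibiting growth, were recorded.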

Data set [2] relates to Proteus vulgaris. Description: Antibacterial activity against Proteus vulgaris NCIM 2813 after 24 hrs by disc diffusion method. Format: functional. Conditions: for MIC: Proteus vulgaris, NCIM 2813, 24 h. In short, it runs like this:
as §1
(In general: A growth-free zone around the sample is the usual read-out of agar diffusion tests.)

Data set [3] deals with Aspergillus fumigatus. Description: Antibacterial activity against Aspergillus fumigatus NCIM 902 after 72 hrs by disc diffusion method. Format: functional. An outline of the steps: (§2)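 Agar disc diffusion against fungi. Fungi were maintained on potato dextrose agar at (25 ± 2) °C for five days before use. Compounds were dissolved in DMSO (10 mg/mL initial solutions) and loaded on discs placed on freshly seeded plates alongside a solvent control disc. Plates were held at 4 °C for 24 h for diffusion, then incubated at 37 ± 5 °C for 72 h. Zones of inhibition (mm) and MICs were recorded.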

The test system of data set [4] is Aspergillus niger. Description: Antibacterial activity against Aspergillus niger NCIM 545 at > 100 […] after 72 hrs by disc diffusion method. The data set is classed as functional, organism-based.
Data set [5] concerns Trichoderma viride. Description: Antibacterial activity against Trichoderma viride TT after 72 hrs by disc diffusion method. The data set is classed as functional. An outline of the steps: as §2
For data set [6], the system named is Candida albicans. Description: Antibacterial activity against Candida albicans NCIM 3100 at > 100 […] after 72 hrs by disc diffusion method. Format: functional, organism-based.
Data set [7] concerns Penicillium chrysogenum. Description: Antibacterial activity against Penicillium chrysogenum NCIM 707 at > 100 […] after 72 hrs by disc diffusion method. The data set is classed as functional, organism-based.
The subject of data set [8] is THP-1. Description: Antiinflammatory activity in human THP1 cells assessed as inhibition of LPS-induced TNFalpha secretion at 10 uM treated 30 mins before LPS challenge measured after 24 hrs by ELISA relative to control. The data set is classed as functional. In short, it runs like this:
(§3)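 THP-1 cells were grown in RPMI 1640 with 10% FBS and penicillin/streptomycin, then differentiated with PMA. Compound or vehicle (0.5% DMSO) was added for 30 min at 37 °C, followed by LPS (E. coli 0127:B8, final 1 µg/mL). After 24 h at 37 °C in 5% CO2, TNF-α and IL-6 in the supernatants were quantified by ELISA. Values are the mean of n = 2.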

Data set [9] deals with THP-1. Description: Antiinflammatory activity in human THP1 cells assessed as inhibition of LPS-induced IL-6 secretion at 10 uM treated 30 mins before LPS challenge measured after 24 hrs by ELISA relative to control. Format: functional. In short, it runs like this:
as §3
(In general: In an ELISA, binding on a coated surface is turned into a signal by an enzyme label.)

Data set [10] can be described thus: Cytotoxicity against […] at 10 uM. Format: cell-based.
The test system of data set [11] is Bacillus subtilis. Description: Antibacterial activity against Bacillus subtilis NCIM 2546 after 24 hrs by disc diffusion method. The data set is classed as functional. In short, it runs like this:
as §1

The test system of data set [12] is Escherichia coli. Description: Antibacterial activity against Escherichia coli NCIM 2065 after 24 hrs by disc diffusion method. The data set is classed as functional. In short, it runs like this: as §1
Data set [13] has as its system Staphylococcus aureus. Description: Antibacterial activity against Staphylococcus aureus NCIM 2120 after 24 hrs by disc diffusion method. The data set is classed as functional. Conditions: for MIC: Staphylococcus aureus, NCIM 2120, 24 h. An outline of the steps:
as §1

Data set [14] concerns Staphylococcus aureus. Description: Antibacterial activity against Staphylococcus aureus NCIM 2120 at > 100 […] after 24 hrs by disc diffusion method. Format: functional, organism-based.
Data set [15] concerns Klebsiella pneumoniae. Description: Antibacterial activity against Klebsiella pneumoniae NCIM 5082 at > 100 […] after 24 hrs by disc diffusion method. Format: functional, organism-based.
The test system of data set [16] is Aspergillus fumigatus. Description: Antibacterial activity against Aspergillus fumigatus NCIM 902 at > 100 […] after 72 hrs by disc diffusion method. The data set is classed as functional, organism-based.
Data set [17] has as its system Aspergillus niger. Description: Antibacterial activity against Aspergillus niger NCIM 545 after 72 hrs by disc diffusion method. Format: functional. Conditions: for MIC: Aspergillus niger, NCIM 545, 72 h. In short, it runs like this: as §2
In data set [18] the test system is Trichoderma viride. Description: Antibacterial activity against Trichoderma viride TT at > 100 […] after 72 hrs by disc diffusion method. The data set is classed as functional, organism-based.
The subject of data set [19] is Bacillus subtilis. Description: Antibacterial activity against Bacillus subtilis NCIM 2546 at > 100 […] after 24 hrs by disc diffusion method. The data set is classed as functional, organism-based.
Data set [20] concerns Escherichia coli. Description: Antibacterial activity against Escherichia coli NCIM 2065 at > 100 […] after 24 hrs by disc diffusion method. Format: functional, organism-based.
Data set [21] deals with Proteus vulgaris. Description: Antibacterial activity against Proteus vulgaris NCIM 2813 at > 100 […] after 24 hrs by disc diffusion method. The data set is classed as functional, organism-based.
For data set [22], the system named is Candida albicans. Description: Antibacterial activity against Candida albicans NCIM 3100 after 72 hrs by disc diffusion method. Format: functional. In short, it runs like this:
as §2

Data set [23] deals with Penicillium chrysogenum. Description: Antibacterial activity against Penicillium chrysogenum NCIM 707 after 72 hrs by disc diffusion method. Format: functional. As to conditions: for MIC: Penicillium chrysogenum, NCIM 707, 72 h. An outline of the steps: as §2

Converted amounts (≈) assume the structure as drawn. The source made the active and inactive calls. No cut-off for these calls is given here.

Take `COc1cc(O)c(C(=O)/C=C/C=C(\Cl)c2ccc(C)cc2)c(OC)c1`: the “inhibition zone (IZ)” value in data set [1] is recorded as 18 mm; in data set [2], 19 mm; in data set [3] it was 10 mm; in data set [5] it was 13 mm; in data set [11], 15 mm; in [12] it was 12 mm. In data set [13], the “inhibition zone (IZ)” value was 16 mm. Moreover, the MIC – broadly, the lowest concentration that inhibits growth of the organism – in data set [1] (Klebsiella pneumoniae, NCIM 5082, 24 h) came to 25 µg/mL (≈ 69.7 µM); in data set [2], 25 µg/mL (≈ 69.7 µM); in data set [11] (Bacillus subtilis, NCIM 2546, 24 h), 50 µg/mL (≈ 139 µM); in data set [13] it was 50 µg/mL (≈ 139 µM). Also, the MIC result in data set [4], in data set [6] and in data set [7] was “inactive” each time. Further, the results for the inhibition at 10 µM in [8] and in data set [9] were 17% and 36%, respectively. In data set [10], the Activity entry is on record as “Non-toxic”.
`COc1ccc(/C(Cl)=C/C=C/C(=O)c2c(O)cc(OC)cc2OC)cc1`: the MIC entry in [14], in data set [15], in [16], in [18], in data set [6] and in data set [7] was “inactive” each time. In addition, the MIC result in data set [19] and in [20] was “inactive” each time. The “inhibition zone (IZ)” value in data set [2] is 17 mm; in data set [17], 16 mm. For the same compound, the MIC in data set [2] and in [17] was 50 µg/mL (≈ 133 µM) throughout. The inhibition (as a rule, the drop in the measured response relative to a control, in per cent) at 10 µM in data set [8] amounted to 18%; in [9], 78%. The Activity result in [10] is “Non-toxic”.
Consider `COc1cc(OC)cc(/C(Cl)=C/C=C/C(=O)c2c(O)cc(OC)cc2OC)c1`, for which the MIC entry in [14], in [15], in data set [21], in data set [19] and in data set [20] was “inactive” each time. Further, the “inhibition zone (IZ)” value in data set [3] turned out to be 14 mm; in data set [17], 16 mm; in [5], 14 mm; in [22], 12 mm; in [23] it was 15 mm. Moreover, the MIC in [3] (Aspergillus fumigatus, NCIM 902, 72 h) worked out at 50 µg/mL (≈ 124 µM); in data set [17] it was 50 µg/mL (≈ 124 µM); in data set [5] (Trichoderma viride, TT, 72 h) it was 50 µg/mL (≈ 124 µM); in [23], 50 µg/mL (≈ 124 µM). The inhibition at 10 µM in data set [8] came to 13%; in data set [9], 45%. Further, the Activity result in [10] is listed as “Non-toxic”.
`COc1cc(O)c(C(=O)/C=C/C=C(\Cl)c2cccc(Cl)c2)c(OC)c1`: the MIC result in [14], in data set [15], in [16], in data set [4], in data set [18] and in data set [6] was “inactive” in each case. Moreover, in data set [7], the MIC result was “inactive”. Moreover, the “inhibition zone (IZ)” value in [2] turned out to be 18 mm; in [11], 12 mm; in data set [12] it was 16 mm. Moreover, the MIC was 25 µg/mL (≈ 65.9 µM) in data set [2] and 50 µg/mL (≈ 132 µM) in [12] (Escherichia coli, NCIM 2065, 24 h). In addition, the inhibition at 10 µM in [8] is 0%; in data set [9] it was 31%. The Activity result in [10] is given as “Non-toxic”.
Take `COc1ccc(/C(Cl)=C/C=C/C(=O)c2c(O)cc(OC)cc2OC)c(OC)c1`: the “inhibition zone (IZ)” value in [1] is 13 mm; in [3] it was 10 mm; in data set [5], 10 mm; in data set [23], 14 mm; in data set [13], 14 mm. In addition, the MIC entry in data set [21], in [4], in [6], in data set [19] and in data set [20] was “inactive” throughout. For the same compound, the MIC in data set [23] and in data set [13] was 50 µg/mL (≈ 124 µM) in each case. In addition, the inhibition at 10 µM in data set [8] is 0%; in [9], 33%. Besides, the Activity entry in data set [10] was “Non-toxic”.
